Assays:
[1] = system: Rattus norvegicus; assay: Evaluated for blood pressure lowering activity in spontaneously hypertensive rats (maximum change of systolic blood pressure (SBP)) at a dose of 1.25 mg/kg; format: functional, Artery
How it was run: (§1)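 Adult male SHR, conscious, restrained in a chamber at 32 °C. SBP measured indirectly by tail cuff with a pneumatic pulse transducer. After baseline, groups of 4–6 received a single oral gavage dose or vehicle (0.5% methylcellulose). SBP was read at 0.5, 1, 2, 3 and 4 h, and the maximum SBP change ± SEM was reported against the vehicle effect.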

[2] = system: Rattus norvegicus; assay: Time to peak fall in systolic blood pressure in spontaneously hypertensive rats after oral administration of 1.25 mg/kg of the compound
[3] = system: Rattus norvegicus; assay: Evaluated for blood pressure lowering activity in the conscious spontaneously hypertensive rats (SHR) (time to peak (h)) at a dose of 2.5 mg/kg; format: functional
How it was run: (§2)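 Conscious adult male SHR in restrainers at 32 °C, with tail-cuff and pulse-transducer SBP recording. Groups of 4–6 got a single gavage dose in 0.5% methylcellulose or vehicle alone. SBP was sampled at 0.5, 1, 2, 3 and 4 h post-dose, and the time (h) at which the peak SBP change occurred was recorded.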

[4] = system: Rattus norvegicus; assay: Evaluated for blood pressure lowering activity in spontaneously hypertensive rats (maximum change of systolic blood pressure (SBP)) at a dose of 2.5 mg/kg; format: functional, Artery; how it was run: as §1
[5] = system: Rattus norvegicus; assay: Evaluated for blood pressure lowering activity in spontaneously hypertensive rats (maximum change of systolic blood pressure (SBP)) at a dose of 20 mg/kg; format: functional, Artery; how it was run: as §1
[6] = system: Rattus norvegicus; assay: Time to reach peak blood pressure lowering effect in spontaneously hypertensive rats after oral administration of 20 mg/kg of the compound
[7] = system: Rattus norvegicus; assay: Evaluated for blood pressure lowering activity in the conscious spontaneously hypertensive rats (SHR) (time to peak (h)) at a dose of 5 mg/kg; format: functional; how it was run: as §2
[8] = system: Rattus norvegicus; assay: Evaluated for blood pressure lowering activity in spontaneously hypertensive rats (maximum change of systolic blood pressure (SBP)) at a dose of 5 mg/kg; format: functional, Artery; how it was run: as §1
[9] = system: Canis familiaris; assay: Intravenous dose required to produce a 20-fold rightward shift in the phenylephrine dose-response curve in the dog; format: functional, Canis lupus familiaris
How it was run: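 Mongrel dogs, anesthetized and bilaterally vagotomized. Mean arterial pressure was recorded via carotid cannula, and drug was given iv through the jugular vein. Phenylephrine dose–response curves were run before and after antagonist. The iv dose (μg/kg) producing a 20-fold rightward shift (DR20) was calculated; n = animals tested.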

[10] = system: Rattus norvegicus; assay: Intravenous dose required to produce a 50% inhibition of the phenylephrine pressor response in the spontaneously hypertensive rats; format: functional
How it was run: (§3)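 Adult male SHR, anesthetized and bilaterally vagotomized. A carotid artery was cannulated for mean arterial pressure and a jugular vein for iv dosing. Phenylephrine pressor responses were measured before and after antagonist. The iv dose (μg/kg) giving 50% inhibition of the pressor response (ED50) was reported with fiducial limits.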

[11] = species on record: Rattus norvegicus; assay: Peroral dose required to produce a 50 mmHg drop in systolic blood pressure (SBP) in the spontaneously hypertensive rats; format: functional; conditions: Artery, po
How it was run: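 Adult male SHR, conscious, tail-cuff indirect SBP at 32 °C. Groups of 4–6 were given single oral gavage doses of 0.5–20 mg/kg in 0.5% methylcellulose, with SBP followed over 4 h. The dose giving a 50 mmHg SBP fall (ED50SBP, mg/kg po) was calculated by regression analysis with 95% fiducial limits; n = animals tested.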

[12] = system: Rattus norvegicus; assay: Evaluated for blood pressure lowering activity in the conscious spontaneously hypertensive rats (SHR) (time to peak (h)) at a dose of 1.25 mg/kg; format: functional; how it was run: as §2
[13] = system: Rattus norvegicus; assay: Time to reach peak blood pressure lowering effect in spontaneously hypertensive rats after oral administration of 2.5 mg/kg of the compound
[14] = system: Rattus norvegicus; assay: Evaluated for blood pressure lowering activity in the conscious spontaneously hypertensive rats (SHR) (time to peak (h)) at a dose of 10 mg/kg; format: functional; how it was run: as §2
[15] = system: Rattus norvegicus; assay: Evaluated for blood pressure lowering activity in spontaneously hypertensive rats (maximum change of systolic blood pressure (SBP)) at a dose of 10 mg/kg; format: functional, Artery; how it was run: as §1
[16] = system: Rattus norvegicus; assay: Evaluated for blood pressure lowering activity in spontaneously hypertensive rats (maximum change of systolic blood pressure (SBP)) at a dose of 0.5 mg/kg; format: functional, Artery; how it was run: as §1
[17] = system: Rattus norvegicus; assay: Time to peak fall in systolic blood pressure in spontaneously hypertensive rats after oral administration of 0.5 mg/kg of the compound
[18] = system: Rattus norvegicus; assay: Intravenous dose required to produce 50% inhibition of the phenylephrine pressor response in the spontaneously hypertensive rats; format: functional; how it was run: as §3
[19] = system: Rattus norvegicus; assay: Time to peak fall in systolic blood pressure in spontaneously hypertensive rats after oral administration of 10 mg/kg of the compound

COc1ccccc1N1CCN(CCn2c(=O)[nH]c3sc(Cl)cc3c2=O)CC1
Delta SBP [1]: -25 mmHg
Time [2]: 0.5 h

Cc1ccccc1N1CCN(CCn2c(=O)[nH]c3ccsc3c2=O)CC1
Delta SBP [1]: -33 mmHg
Time [2]: 1 h

COc1ccccc1N1CCN(CCn2c(=O)c3sccc3n(C(=O)C(C)(C)C)c2=O)CC1
Time [3]: 0.5 h
Delta SBP [4]: -62 mmHg

O=c1[nH]c2ccsc2c(=O)n1CCN1CCN(c2ccccc2Cl)CC1
Delta SBP [1]: -30 mmHg
Time [2]: 0.5 h

COc1ccccc1N1CCN(CCn2c(=O)[nH]c3sc(C)c(C)c3c2=O)CC1
Delta SBP [5]: -50 mmHg
Time [6]: 1 h

COc1ccccc1N1CCN(CCn2c(=O)c3cscc3n(C(=O)c3ccc(Cl)cc3)c2=O)CC1
Time [7]: 1 h
Delta SBP [8]: -14 mmHg

COc1ccccc1N1CCN(CCn2c(=O)[nH]c3ccccc3c2=O)CC1
DR20 [9]: 10 µg/kg
ED50 [10]: 0.0033 mg/kg
ED50 [11]: 0.54 mg/kg
Time [12]: 0.5 h
Delta SBP [1]: -54 mmHg

CCCCn1c(=O)n(CCN2CCN(c3ccccc3OC)CC2)c(=O)c2sccc21
Delta SBP [1]: -28 mmHg
Time [2]: 0.5 h

COc1ccccc1N1CCN(CCn2c(=O)[nH]c3c(Cl)scc3c2=O)CC1
Delta SBP [4]: -75 mmHg
Time [13]: 0.5 h

CCOc1ccccc1N1CCN(CCn2c(=O)[nH]c3cscc3c2=O)CC1.Cl
Delta SBP [4]: -79 mmHg
Time [13]: 2 h

CCCCCCCCn1c(=O)n(CCN2CCN(c3ccccc3OC)CC2)c(=O)c2cscc21
Time [14]: 2 h
Delta SBP [15]: -54 mmHg

COc1ccccc1N1CCN(CCn2c(=O)[nH]c3cscc3c2=O)CC1.Cl
DR20 [9]: 3 µg/kg
ED50 [10]: 0.0017 mg/kg
ED50 [11]: 0.21 mg/kg
Delta SBP [16]: -83 mmHg
Time [17]: 0.5 h

COc1cc2nc(N3CCN(C(=O)c4ccco4)CC3)nc(N)c2cc1OC [PRAZOSIN]
DR20 [9]: 300 µg/kg
ED50 [18]: 0.0104 mg/kg
ED50 [11]: 0.22 mg/kg
Time [12]: 0.5 h
Delta SBP [1]: -60 mmHg

COC(=O)CCn1c(=O)n(CCN2CCN(c3ccccc3OC)CC2)c(=O)c2cscc21
Delta SBP [15]: -55 mmHg
Time [19]: 1 h

COc1ccccc1N1CCN(CCn2c(=O)[nH]c3scc(C)c3c2=O)CC1.Cl.O
Delta SBP [15]: -56 mmHg
Time [19]: 0.5 h

O=c1[nH]c2sccc2c(=O)n1CCN1CCN(c2ccccc2Cl)CC1
Delta SBP [15]: -43 mmHg
Time [19]: 2 h

COc1cccc(N2CCN(CCn3c(=O)[nH]c4cscc4c3=O)CC2)c1
Delta SBP [5]: -52 mmHg
Time [6]: 0.5 h

COc1ccccc1N1CCN(CCn2c(=O)[nH]c3ccsc3c2=O)CC1
DR20 [9]: 4 µg/kg
ED50 [10]: 0.0021 mg/kg
ED50 [11]: 0.19 mg/kg
Delta SBP [1]: -74 mmHg
Time [2]: 0.5 h

Cc1ccccc1N1CCN(CCn2c(=O)[nH]c3sccc3c2=O)CC1
Delta SBP [15]: -70 mmHg
Time [19]: 0.5 h

COc1ccccc1N1CCN(CCn2c(=O)c3cscc3n(C(=O)c3ccccc3)c2=O)CC1
Time [7]: 1 h
Delta SBP [8]: -68 mmHg

Cl.O=c1[nH]c2cscc2c(=O)n1CCN1CCN(c2ccc(F)cc2)CC1
Delta SBP [15]: -68 mmHg
Time [19]: 0.5 h

COc1ccc(N2CCN(CCn3c(=O)[nH]c4sccc4c3=O)CC2)cc1
Delta SBP [15]: -40 mmHg
Time [19]: 0.5 h

COc1ccccc1N1CCN(CCn2c(=O)c3ccsc3n(C)c2=O)CC1
Delta SBP [1]: -28 mmHg
Time [2]: 0.5 h

COc1cccc(N2CCN(CCn3c(=O)[nH]c4ccsc4c3=O)CC2)c1
Delta SBP [4]: -28 mmHg
Time [13]: 1 h

COc1ccccc1N1CCN(CCn2c(=O)[nH]c3csc(C)c3c2=O)CC1.Cl
Delta SBP [1]: -66 mmHg
Time [2]: 1 h

COc1ccccc1N1CCN(CCn2c(=O)c3cscc3n(C(C)=O)c2=O)CC1
Time [3]: 0.5 h
Delta SBP [4]: -44 mmHg

Reference: ChEMBL document CHEMBL1124204, “Thiophene systems. 9. Thienopyrimidinedione derivatives as potential antihypertensive agents” (1988)
